The list is not random: actives were taken first. Their share in the collection is about 2.3%.
core dimer inh = HCV core protein dimerization inhibition. TR-FRET GST/Flag-core106 dimerization, 1536-well. inhibition, % at 5 µM. hit rate 0.33% among 300,000. AID 1899;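 active = inhibition above the mean of all tested compounds plus 3 SD, set per screening campaign, cut at about 45% in these data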
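Assay system: tagged HCV core106 pair (GST and Flag); medium: KF-containing HEPES buffer, pH 7.45, DTT, CHAPS, BSA; also added: Eu donor and XL665 acceptor anti-tag antibodies; dosing: 5 µM single dose; timing: compound-protein-antibody incubation 4 h at 22.5 °C; signal: TR-FRET 671 and 617 nm emission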
HCV NS3 hel inh = HCV NS3 helicase inhibition | inhibition, % at 10.9 µM | hit rate 0.56% among 290,000 | NS3 helicase DNA unwinding, Cy5 molecular beacon fluorescence;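 active = inhibition above the mean of all tested compounds plus 3 SD, set per campaign, cut at about 35% in these data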;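 note: 0% = DMSO wells and 100% = thioflavine S control wells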
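System: NS3 helicase fragment of HCV / Schedule: 1 h at 25 °C / Control set: DMSO alone as 0% and 110 µM thioflavine S as 100% / Reagent: Cy5/quencher beacon DNA duplex and ATP to start / Technique: Cy5 fluorescence / Replication: singlicate / Evaluation: % inhibition of end-to-start signal ratio versus controls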
GPR7 antag = human neuropeptides B/W receptor 1 antagonism; P48145; GPR7-expressing cells, fluorescence antagonist assay; inhibition, % at 4.4 µM; hit rate 1.1% among 290,000; AID 1861; in the data active = inhibition above about 16%, passing the limit was not always enough;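 note: cells stimulated with the agonist NPW; 0% = agonist with vehicle and 100% = vehicle without agonist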
Target sequence (P48145 whole entry, looked up): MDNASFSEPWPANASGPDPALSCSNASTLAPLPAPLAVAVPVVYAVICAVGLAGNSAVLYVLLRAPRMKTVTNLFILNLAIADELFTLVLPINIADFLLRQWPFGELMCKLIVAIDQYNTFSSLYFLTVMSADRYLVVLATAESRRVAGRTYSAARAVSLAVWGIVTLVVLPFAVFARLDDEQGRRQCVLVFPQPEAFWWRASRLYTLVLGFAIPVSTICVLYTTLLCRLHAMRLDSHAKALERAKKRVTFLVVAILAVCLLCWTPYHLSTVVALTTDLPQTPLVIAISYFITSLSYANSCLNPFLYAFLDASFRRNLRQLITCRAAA
EBNA-1 inh = blocks EBNA-1 binding to DNA; EBNA-1 DNA binding, fluorescence polarization; inhibition, % at 14.8 µM; hit rate 0.34% among 300,000; AID 1950; in the data active = inhibition above about 28%
EBV gp42 inh = EBV gp42 inhibition. hit rate 0.42% among 220,000. inhibition, % (tested at 21.74 µM). Q1HVG2. Fluorescence polarization binding assay, mP read-out; in the data active = inhibition above about 50%
ZTA counter = blocks Epstein-Barr virus ZTA, an EBNA-1 counter-screen | ZTA-DNA binding, fluorescence polarization | inhibition, % at 11 µM | hit rate 0.15% among 320,000; in the data active = inhibition above about 33%
Target sequence (P03206 whole entry, looked up): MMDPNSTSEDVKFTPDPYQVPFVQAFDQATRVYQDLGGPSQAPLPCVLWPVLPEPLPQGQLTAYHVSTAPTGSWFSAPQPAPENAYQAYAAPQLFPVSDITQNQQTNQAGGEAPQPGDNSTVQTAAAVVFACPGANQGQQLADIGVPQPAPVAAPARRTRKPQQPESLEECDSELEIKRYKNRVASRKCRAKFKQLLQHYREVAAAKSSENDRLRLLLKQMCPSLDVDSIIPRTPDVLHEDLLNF
* hit, by the source's call; . = no result given.

SMILES	core dimer inh	HCV NS3 hel inh	GPR7 antag	EBNA-1 inh	EBV gp42 inh	ZTA counter
CCN1CCN(CC(=O)N2N=C(c3cccs3)CC2c2ccc(F)cc2)C(=O)C1=O (centres undefined)	-1	12	-16	11	-7	-1
CCc1nnc(NC(=O)CSc2nc3c(cc2C#N)CCC3)s1	-17	4	-14	4	-9	-1
CC(C)n1c(=S)[nH]c2scc(-c3cccs3)c2c1=O	65*	25	-1	4	1	1
C/C(=N/OC(=O)C1CC1)c1cc(-c2ccc(Cl)cc2)no1	-1	-9	-19	-3	-11	2
CSc1nc(N)nc(SCC(=O)c2ccc(C)cc2)c1C#N	48*	4	5	-1	-22	5
CCC(C)C(NC(=O)C1CCC(C)CC1)C(=O)NC1CCN(Cc2ccccc2)CC1 (centres undefined)	.	-3	-8	.	-12	.
Cc1cccc(C)c1NC(=O)COC(=O)c1c2c(nc3ccccc13)/C(=C\c1ccc3c(c1)OCO3)CCC2	1	-2	4	6	98*	4
COc1ccc(-c2c(-c3cccc(C)c3)oc3ccc(-c4ccc5c(c4)OCO5)cc23)cn1	-15	.	.	20	.	-3
NC(=O)NC(=O)COC(=O)[C@H](Cc1ccccc1)NC(=O)c1cccs1	0	9	-10	3	-6	0
NS(=O)(=O)c1ccc(N/N=C/c2ccc(O)c(O)c2O)c([N+](=O)[O-])c1	.	26	-1	.	97*	.
O=C(CSc1nc2ccccc2c(=O)[nH]1)Nc1ccc(C(=O)O)cc1	-3	15	20*	0	-14	-7
CCOC(=O)c1c(-c2ccc(-c3ccccc3)cc2)csc1NC(=O)C1C2CCC(O2)C1C(=O)O (centres undefined)	46*	19	-6	10	-7	14
Cc1ccc(S(=O)(=O)NCc2ccccc2)cc1C(=O)NCCc1ccc(S(N)(=O)=O)cc1	.	.	.	.	.	-28
c1ccc(Cn2c(SCc3nc4ccccc4s3)nnc2-c2ccco2)cc1	50*	19	-3	5	-12	3
CCOc1ccccc1CNS(=O)(=O)c1ccc2[nH]c(=O)sc2c1	-9	-4	21*	-8	-19	-3
CCc1ccc(NC(=S)N2CCC(NC(=O)C3CCCCC3)CC2)cc1	-9	-4	2	-2	.	-6
Cc1ccc(C(=O)NC(=S)N2CCN(c3cc(C)ccc3C)CC2)cc1	-7	7	-15	-3	.	14
O=C(CCC(=O)N1CCN(c2ccccn2)CC1)c1ccc(Cl)s1	.	.	.	.	.	-6
COc1cccc(NC(=O)Nc2cccn(Cc3ccc(C)cc3)c2=O)c1	13	0	-5	-9	-2	6
CCn1c(SCC(=O)Nc2cccc(NC(C)=O)c2)nc2c([nH]c3ccccc32)c1=O	-3	-6	-17	-3	.	4
Cc1ccc(Nc2nc(-c3ccc(S(=O)(=O)N4CCOCC4)cc3)cs2)cc1Cl	1	8	-5	31*	-2	-3
O=C(Nc1ccc(N2CCOCC2)cc1)C1CC(=O)N(c2ccccc2)C1 (centres undefined)	5	0	-3	6	6	-3
O=C(O)CN1C(=O)/C(=C/C=C/c2ccccc2)SC1=S	3	22	-19	1	-7	-10
Cc1ccc(CNC(=O)COC(=O)COc2ccc(C#N)cc2)cc1	.	.	.	.	.	14
COc1ccccc1CNC(=O)COC(=O)/C=C/c1cccs1	3	3	19*	0	-11	-9
SMILES	core dimer inh	HCV NS3 hel inh	GPR7 antag	EBNA-1 inh	EBV gp42 inh	ZTA counter
Cc1ccc(S(=O)(=O)N2CCN(S(=O)(=O)c3c(C)n[nH]c3C)CC2)cc1C	.	.	.	.	.	-9
CN1CCN(C2=Nc3c(Cl)cc(Cl)c4cccc2c34)CC1	-10	19	-1	12	63*	13
C/C(=N\N1CCN(C2c3ccccc3-c3ccccc32)CC1)c1ccncc1	8	3	-9	0	117*	22
COc1ccc(C(OCC(O)CN(C)C2CCCCC2)c2ccc(OC)cc2)cc1 (centres undefined)	-14	-55	20*	-10	.	2
O=C(CCSc1ccc(Br)cc1)Nc1cccnc1	-13	-15	-4	5	-4	-13
Nc1cc2nc3ccccc3oc-2cc1=O	-24	28	-6	3	-4	-4
NS(=O)(=O)c1ccc(CCNC(=O)CCCCCn2c(=S)[nH]c3ccc(Br)cc3c2=O)cc1	7	7	17*	20	-32	3
COC/C=C/C1=CC2=CC(=O)C(C)(O)C(=O)C2=CO1 (centres undefined)	58*	.	.	-5	.	13
CNc1cccc2c1C(=O)c1ccccc1C2=O	-25	8	-9	-8	78*	-12
O=C(NCCN1CCc2ccccc2C1)C1CCN(S(=O)(=O)N2CCCCC2)CC1	1	-13	20*	-8	-7	-9
N#Cc1cccc(NC(=O)CSc2ccc3c4c(cccc24)C(=O)c2ccccc2-3)c1	67*	2	-6	-4	107*	-5
CN(C)n1cnc2ccsc2c1=O	-1	8	-14	2	8	7
CCOc1cccc(C(=O)Nc2ccccc2C(=O)N2CCN(C)CC2)c1	8	-1	-5	-13	.	0
COc1ccc(CCC(=O)Nc2ccc(OC)c(S(=O)(=O)N3CCCCC3)c2)cc1OC	.	.	.	.	.	9
CC(C)(C)Cc1nnc(NC(=O)Cc2cccs2)s1	51*	14	-3	15	22	15
N#CCC(=N)N1CCN(c2ccccc2)CC1	3	8	-15	4	-8	2
Cc1ccc2c(c1)N(CCC(=O)NCc1ccco1)C(=O)CO2	0	0	6	-2	-4	-4
O=[n+]1c2c(n([O-])c3cc(F)c(N4CCCC4)cc31)CCCC2	-5	8	-6	9	101*	-11
COc1cc(C2C(C#N)=C(N)OC3=C2C(=O)CC(C)(C)C3)c([N+](=O)[O-])cc1OC (centres undefined)	-9	5	-10	-15	86*	0
CC(=O)C1=C(c2ccccc2)NC(=O)NC1c1ccccc1 (centres undefined)	1	-6	-8	-14	.	-2
COC(=O)c1ccc(N2CCS(=O)(=O)CC2)cc1	0	12	-16	-4	-2	3
Cc1ccc(-c2nc3ccc([N+](=O)[O-])cc3[nH]2)cc1	1	-1	54*	-8	17	-5
CCCNC(=O)NC(=O)CSc1ccc(C)cc1C	1	1	-16	-4	1	0
O=C(c1ccccc1)c1ccc2c(c1)OCCCO2	2	0	7	-7	68*	-5
Cc1cc(C(=O)OCC(=O)Nc2sc3c(c2C#N)CCC(C)C3)c2ccccc2n1 (centres undefined)	53*	32	-3	7	-19	-6

Compound activity: PubChem, several laboratories
